In assay [1] the test system is Aspergillus fumigatus. Nature of the assay: Antifungal activity against drug-resistant Aspergillus fumigatus EMFR-S678P assessed as reduction in colony size at 0.12 ug/ml. The assay is classed as functional, organism-based.
Assay [2] deals with Aspergillus fumigatus. In words: Antifungal activity against drug-susceptible Aspergillus fumigatus KU80 delta-akuB assessed as reduction in colony size at 0.12 ug/ml. The assay is classed as functional, organism-based.
The subject of assay [3] is Aspergillus fumigatus. In words: Induction of change in isocitrate dehydrogenase Idp1, putative protein level in iTRAQ-116 labelled secreted fraction of drug-susceptible Aspergillus fumigatus KU80 delta-akuB at 0.12 ug/ml after 48 hrs in YPD medium by MS (MS/MS) analysis relative to control. The assay is classed as functional. The procedure, abridged: (§1)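 Conidia (1 × 10⁵/ml) grown in YPD, 37°C, 225 rpm, ± 0.12 μg/ml caspofungin; filtrate taken as secreted fraction, French-press lysate 5,000 × g pellet as cell wall/plasma membrane. Trypsin digests 8-plex iTRAQ-labelled (drug-free channels as references), pooled, 2D-chromatography, MS/MS. Median-normalized; protein ratio = median of unique-peptide ratios, log2 normalized.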

Assay [4] relates to Aspergillus fumigatus. Nature of the assay: Induction of change in ribosomal protein S9 protein level in iTRAQ114 labelled secreted fraction of drug-susceptible Aspergillus fumigatus KU80 delta-akuB at 0.12 ug/ml after 24 hrs in YPD medium by MS (MS/MS) analysis relative to control. It is filed as functional. The gist of the method:
as §1

The subject of assay [5] is Aspergillus fumigatus. Nature of the assay: Induction of change in 60S ribosomal protein L12, putative gene expression in drug-susceptible Aspergillus fumigatus KU80 delta-akuB at 0.12 ug/ml after 24 hrs in YPD medium by microarray analysis relative to control. The assay is classed as functional. The gist of the method: (§2)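 Mycelia grown in YPD ± 0.12 μg/ml caspofungin (1 × 10⁵ conidia/ml, 37°C, shaking) and harvested at 24 or 48 h. Total RNA extracted, DNase-treated and quality-checked; 2 μg labelled per TIGR SOP M007 and hybridized to whole-genome arrays. Three independent experiments with dye flip (6 replicates); drug vs untreated fold change.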

The subject of assay [6] is Aspergillus fumigatus. Nature of the assay: Induction of change in 60S ribosomal protein L10 protein level in iTRAQ-118 labelled cell wall fraction of drug-resistant Aspergillus fumigatus EMFR-S678P at 0.12 ug/ml after 24 hrs in YPD medium by MS (MS/MS) analysis relative to control. It is filed as functional, organism-based. The procedure, abridged:
(§3)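 Conidia at 1 × 10⁵/ml were grown at 37°C, shaking at 225 rpm, in YPD with or without 0.12 μg/ml caspofungin for 24 or 48 h. The culture filtrate was kept as the secreted fraction. Mycelia were lysed by French press in HEPES/glycerol/EDTA/PMSF/DTT buffer, and the 5,000 × g pellet was washed to give CW/PM. Proteins were reduced, alkylated and trypsin-digested at 37°C overnight, then iTRAQ-labelled and run by 2D LC-MS/MS. Ratios are the median of unique-peptide ratios, median-normalized, versus the no-drug control.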

For assay [7], the system named is Aspergillus fumigatus. Nature of the assay: Induction of change in isocitrate dehydrogenase Idp1, putative protein level in iTRAQ-118 labelled cell wall fraction of drug-susceptible Aspergillus fumigatus KU80 delta-akuB at 0.12 ug/ml after 24 hrs in YPD medium by MS (MS/MS) analysis relative to control. It is filed as functional. The gist of the method: as §1
In assay [8] the test system is Aspergillus fumigatus. Nature of the assay: Induction of change in allergen Asp F4 protein level in iTRAQ114 labelled secreted fraction of drug-resistant Aspergillus fumigatus EMFR-S678P at 0.12 ug/ml after 24 hrs in YPD medium by MS (MS/MS) analysis relative to control. The assay is classed as functional, organism-based. The gist of the method: as §3
Assay [9] has as its system Aspergillus fumigatus. In words: Induction of change in cobalamin-independent methionine synthase MetH/D protein level in iTRAQ-116 labelled secreted fraction of drug-resistant Aspergillus fumigatus EMFR-S678P at 0.12 ug/ml after 48 hrs in YPD medium by MS (MS/MS) analysis relative to control. It is filed as functional. The procedure, abridged:
as §3

In assay [10] the test system is Aspergillus fumigatus. Nature of the assay: Induction of change in aconitate hydratase, mitochondrial protein level in iTRAQ-116 labelled secreted fraction of drug-susceptible Aspergillus fumigatus KU80 delta-akuB at 0.12 ug/ml after 48 hrs in YPD medium by MS (MS/MS) analysis relative to control. It is filed as functional. The gist of the method:
(§4)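 Conidia at 1 × 10⁵/ml grown shaking at 37°C in YPD with or without 0.12 μg/ml caspofungin; mycelia filtered at 24 or 48 h. Secreted fraction taken from the filtrate; cell wall/plasma membrane pellet recovered after French-press lysis and a 5,000 × g spin. Proteins trypsin-digested and iTRAQ-labelled, drug vs no-drug channels at each time, then 2D LC-MS/MS. Protein ratio is the median of ratios from uniquely assigned peptides after median normalization.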

Assay [11] has as its system Aspergillus fumigatus. In words: Induction of change in phosphoglycerate kinase PgkA, putative protein level in iTRAQ-116 labelled secreted fraction of drug-susceptible Aspergillus fumigatus KU80 delta-akuB at 0.12 ug/ml after 48 hrs in YPD medium by MS (MS/MS) analysis relative to control. The assay is classed as functional. The gist of the method:
as §1

For assay [12], the system named is Aspergillus fumigatus. In words: Induction of change in large subunit ribosomal protein L3 gene expression in drug-susceptible Aspergillus fumigatus KU80 delta-akuB at 0.12 ug/ml after 24 hrs in YPD medium by microarray analysis relative to control. It is filed as functional. The procedure, abridged: (§5)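 Mycelia grown from 1 × 10⁵ conidia/ml in YPD at 37°C, 225 rpm, with or without 0.12 μg/ml caspofungin. Total RNA extracted, DNase-treated; 2 μg labelled per TIGR SOP M007 for whole-genome array hybridization. Three independent experiments with dye flip (6 replicates); >2-fold change deemed significant.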

Assay [13] has as its system Aspergillus fumigatus. Nature of the assay: Induction of change in cytosolic small ribosomal subunit S4, putative gene expression in drug-susceptible Aspergillus fumigatus KU80 delta-akuB at 0.12 ug/ml after 24 hrs in YPD medium by microarray analysis relative to control. The assay is classed as functional. The gist of the method: as §2
The test system of assay [14] is Aspergillus fumigatus. Nature of the assay: Induction of change in ATP citrate lyase, subunit 1, putative protein level in iTRAQ114 labelled secreted fraction of drug-susceptible Aspergillus fumigatus KU80 delta-akuB at 0.12 ug/ml after 24 hrs in YPD medium by MS (MS/MS) analysis relative to control. The assay is classed as functional. The procedure, abridged: as §4

The subject of assay [15] is Aspergillus fumigatus. Nature of the assay: Induction of change in 4-hydroxyphenylpyruvate dioxygenase, putative protein level in iTRAQ-116 labelled secreted fraction of drug-susceptible Aspergillus fumigatus KU80 delta-akuB at 0.12 ug/ml after 48 hrs in YPD medium by MS (MS/MS) analysis relative to control. The assay is classed as functional. The procedure, abridged:
as §4

Assay [16] concerns Aspergillus fumigatus. In words: Induction of change in BYS1 domain protein, putative protein level in iTRAQ-118 labelled cell wall fraction of drug-susceptible Aspergillus fumigatus KU80 delta-akuB at 0.12 ug/ml after 24 hrs in YPD medium by MS (MS/MS) analysis relative to control. The assay is classed as functional. The procedure, abridged:
as §4

Assay [17] relates to Aspergillus fumigatus. In words: Induction of change in 60s ribosomal protein yl6 protein level in iTRAQ114 labelled cell wall fraction of drug-susceptible Aspergillus fumigatus KU80 delta-akuB at 0.12 ug/ml after 24 hrs in YPD medium by MS (MS/MS) analysis relative to control. The assay is classed as functional. The gist of the method: as §4
Assay [18] has as its system Aspergillus fumigatus. In words: Induction of change in extracellular thaumatin domain protein, putative gene expression in drug-susceptible Aspergillus fumigatus KU80 delta-akuB at 0.12 ug/ml after 48 hrs in YPD medium by microarray analysis relative to control. The assay is classed as functional. The gist of the method: as §2
In assay [19] the test system is Aspergillus fumigatus. In words: Induction of change in ribosomal protein L27a gene expression in drug-susceptible Aspergillus fumigatus KU80 delta-akuB at 0.12 ug/ml after 24 hrs in YPD medium by microarray analysis relative to control. The assay is classed as functional. The procedure, abridged:
as §5

The source made the active and inactive calls. No cut-off for these calls is given here. Some results are limits rather than exact numbers.

With `CC[C@H](C)C[C@H](C)CCCCCCCCC(=O)N[C@H]1C[C@@H](O)[C@@H](NCCN)NC(=O)[C@@H]2[C@@H](O)CCN2C(=O)[C@H]([C@H](O)CCN)NC(=O)[C@H]([C@H](O)[C@@H](O)c2ccc(O)cc2)NC(=O)[C@@H]2C[C@@H](O)CN2C(=O)[C@H]([C@@H](C)O)NC1=O` [CASPOFUNGIN], the result in [1] and in assay [2] was Active. For the same molecule, the “fold change (FC)” value in assay [3] was -6.1; in [4], 1.1; in assay [5], 7.2; in assay [7], -2.1; in assay [9], -1.15; in assay [10], 1.2. The “fold change (FC)” value in [11] is -2.8; in [12], 3.5; in assay [13], 3.8; in assay [14] it was 3.2; in [15], above -16; in assay [16], -2.3. The “fold change (FC)” value in assay [17] was 1.6; in [18], -11.2; in assay [19] it was 3.6. The result in [6] and in assay [8] was inactive.
